# Screens (PubChem BioAssay)
# Shown are actives, neighbours in structure and some others; about 3.8% of the full set was active somewhere.
# MPTP block – inhibitors of mitochondrial permeability transition pore; isolated mouse mitochondria, Ca2+ swelling absorbance, 30 min; inhibition, % at 10 µM; 1.4% of 360,000 active;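 active means inhibition of 50% or more, scaled per plate between neutral and stimulator controls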;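 further: 0% = DMSO wells given calcium and 100% = 1 mM EGTA wells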
# CHO parental Ca – counter-screen: ATP calcium response change in parental CHO cells; AID 463079; 0.63% of 330,000 active; inhibition, % at 5.6 µM; parental CHO-K1, ATP-induced calcium, Fluo-8 fluorescence;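 active means inhibition above that plate's mean sample inhibition plus 3 SD, cut at about 26% in these data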;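 further: 0% = ATP-challenged DMSO wells and 100% = DMSO wells without ATP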
#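 Test system: untransfected parental CHO cell line; also added: ATP stimulus; dosing: 5.6 µM, single dose; signal: calcium-sensitive Fluo-8 fluorescence; measure: percent inhibition of ATP-evoked calcium rise, normalized to controls; benchmarks: low control ATP plus DMSO, high control DMSO only; replication: one well per compound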
# OX1R antag-1 – OX1R (human) antagonism | O43613 | OX1R-expressing cells, FRET antagonist read-out | inhibition, % at 6.6 µM | 1.8% of 330,000 active | AID 485270; in the data active means inhibition mostly above about 38%, no sharp cut-off; inactive means mostly below about 40%;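 further: 0% = agonist challenge alone and 100% = reference antagonist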
# GPR7 antag – human neuropeptides B/W receptor 1 antagonism; 1.1% of 290,000 active; GPR7-expressing cells, fluorescence antagonist assay; AID 1861; inhibition, % at 4.4 µM; in the data active means inhibition above about 16%, passing the limit was not always enough;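 further: cells stimulated with the agonist NPW; 0% = agonist with vehicle and 100% = vehicle without agonist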
# Target sequence (P48145 whole entry, looked up): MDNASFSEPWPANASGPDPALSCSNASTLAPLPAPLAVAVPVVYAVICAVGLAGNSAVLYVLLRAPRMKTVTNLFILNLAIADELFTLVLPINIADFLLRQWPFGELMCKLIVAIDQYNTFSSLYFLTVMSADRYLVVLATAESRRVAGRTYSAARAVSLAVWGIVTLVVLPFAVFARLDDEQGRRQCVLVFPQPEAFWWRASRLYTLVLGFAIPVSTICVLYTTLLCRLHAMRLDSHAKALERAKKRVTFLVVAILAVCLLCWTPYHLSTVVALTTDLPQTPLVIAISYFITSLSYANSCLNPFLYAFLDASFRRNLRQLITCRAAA
# OX1R antag-2 – antagonists of human orexin 1 receptor | AID 434989 | CHO/OX1R cells, Fluo-8 calcium fluorescence, orexin A | inhibition, % at 5 µM | 0.43% of 330,000 active;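 active means inhibition above its plate's threshold, mean inhibition of all tested compounds on the plate plus 3 SD, cut at about 37% in these data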;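 further: 0% = orexin A challenge wells and 100% = SB-334867-A antagonist wells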
# The depositor's hits bear a star; . = no result given.
SMILES,MPTP block,CHO parental Ca,OX1R antag-1,GPR7 antag,OX1R antag-2
Cc1ccc(-c2nc3ccccc3[nH]2)cc1NC(=S)NC(=O)c1ccccc1Br,-2,-19,87*,-4,39
Fc1ccc(NC(=S)N2CCN(c3ccccn3)CC2)cc1Cl,6,1,7,.,-11
Cc1cccn2c(=O)c3cc(C(=O)NCC4CCCO4)c(=N)n(CC4CCCO4)c3nc12 (stereo not given),-2,-16,63*,-4,-21
CCN(C1CCCCC1)S(=O)(=O)c1ccc(S(=O)(=O)NCCc2ccncc2)cc1,0,-17,16,-2,-26
Cc1cccc(C(=O)NNC(=S)NC(=O)c2cccs2)c1,3,33*,12,7,32
CN(C(=O)c1cccnc1)c1nc(-c2ccccc2)cs1,1,51*,13,8,13
O=C1Nc2cc(C(=O)NCCCN3CCCC3)ccc2S/C1=C/c1cccc(Cl)c1,-1,.,.,.,.
O=C(c1ccc(-c2ccc(Cl)cc2)o1)N1CCN(c2ccc([N+](=O)[O-])cc2Cl)CC1,44,37*,17,-4,6
O=C(NCc1ccccc1)C(c1ccc(-c2ccccc2)cc1)N1CCN(C(=O)C2CCCO2)CC1 (stereo not given),-1,.,.,.,.
O=C(NCCCN1CCOCC1)C(=O)N/N=C/c1cccc2ccccc12,2,-31,49*,-6,0
O=C(CCNC(=O)c1ccc(Br)cc1)NNC(=O)c1ccccc1,-2,-6,0,.,3
O=C(N/N=C/c1ccc(-c2ccc(Cl)c(C(=O)O)c2)o1)c1cc2c(ccc3ccccc32)o1,6,-11,10,-2,-11
Cc1ccc(NC(=O)COc2ccccc2)cc1Cl,0,-9,14,-9,-12
CCN(C(=O)COC(=O)/C=C/c1cccc(Br)c1)C1CCS(=O)(=O)C1 (stereo not given),0,-2,21,-13,-13
COc1ccc(CNC(=O)CN(c2ccc(C)cc2)S(=O)(=O)c2c(C)noc2C)cc1,-1,-20,44*,4,-5
O=C(COC(=O)c1cccnc1Nc1ccccc1F)NCCN1C(=O)CSC1=O,-1,-14,55*,4,15
CC1CN(S(=O)(=O)c2cccc(C(=O)OCC(=O)N3CCCCCC3)c2)CC(C)O1 (stereo not given),0,-11,7,.,-14
CCCN(CC(=O)Nc1ccccc1C)C(=O)c1cnc(C)cn1,-4,.,.,.,.
NC(=O)/C(=C\c1ccc([N+](=O)[O-])o1)c1ccco1,-1,.,.,.,.
O=C(NNC(=O)c1ccccc1Cl)c1ccccc1Cl,1,-16,4,-13,-8
CCc1ccccc1NC(=O)CSc1nc(-c2ccccc2)nn1C(=O)c1cccc([N+](=O)[O-])c1,.,-22,42*,-6,-17
Cc1c(C(c2ccc(N(C)C)cc2)c2c(C)n(C)n(-c3ccccc3)c2=O)c(=O)n(-c2ccccc2)n1C,22,-5,71*,-11,-12
Nc1nccc(/C=C/c2c(F)cccc2Cl)n1,0,-12,28,5,-24
Cc1nn(C(C)C(=O)N2CCc3ccccc32)c(C)c1[N+](=O)[O-] (stereo not given),2,-1,19,-8,-11
O=C(NC1CCCC1)C(c1cccs1)N(CC1CCCO1)C(=O)Cc1cccs1 (stereo not given),-1,-20,22,18*,-8
SMILES,MPTP block,CHO parental Ca,OX1R antag-1,GPR7 antag,OX1R antag-2
CC(Oc1ncnc2ccccc12)C(=O)Nc1cccc(S(=O)(=O)N2CCOCC2)c1 (stereo not given),0,-12,11,0,-18
NC(=O)N/N=C/c1ccc([N+](=O)[O-])o1,-1,4,66*,.,-3
CN1CCC(=NNC(=O)CSc2ccc(Cl)cc2)CC1,-4,-18,1,-14,-11
Cc1ccc(S(=O)(=O)N2CCCN(c3nc4cc(C)ccc4cc3C#N)CC2)cc1,1,-21,48*,-6,38
COc1ccc2c(c1)Cc1sc(NC(=O)c3ccco3)nc1-2,-1,-18,65*,15,-6
CCCCCCn1c(=O)[nH]c2c(c1=O)CCC2,0,4,0,-5,-21
S=C(NCc1ccccc1)N1CCN(c2cccc(Cl)c2)CC1,-1,13,27,32*,20
COc1cc(/C=C2/SC(=S)NC2=O)ccc1OS(=O)(=O)c1ccc(C)cc1,25,6,64*,5,10
NC(=S)NN=Cc1cc(-c2cccc(N)c2)ccn1,0,.,.,.,.
Cc1cc(C(=O)NCc2ccc(F)cc2)c2ccccc2n1,0,-8,6,-2,-11
O=C(COc1ccc(-n2cnnn2)cc1)Nc1ccc(F)c(F)c1F,1,30*,2,.,-73
CC1(C(=O)NS(=O)(=O)c2cccc(F)c2)CCN1C(=O)C1CCCCC1 (stereo not given),0,.,.,.,.
O=C(NCc1cccnc1)/C(=C\c1ccc(-c2ccc(Cl)c(Cl)c2)o1)S(=O)(=O)c1ccccc1,1,1,25,31*,-13
Cc1ccc(COC(=O)c2cccc(S(=O)(=O)N3CCCCCC3)c2)cc1,1,0,-1,.,-1
CCCn1c(N)c(C(=O)COC(=O)CCNS(=O)(=O)c2ccccc2F)c(=O)[nH]c1=O,0,-11,20,.,-13
COc1ccc(CN2CC[C@H]3C=CC[C@@H](C(=O)NCCc4ccccc4)[C@H]3C2=O)cc1OC,0,-17,70*,.,20
COc1ccc(/C=C2\SC(=S)N(NS(=O)(=O)c3ccc(C)cc3)C2=O)c(OC)c1,5,12,60*,3,-13
O=C(NNc1c2ccccc2nc2ccccc12)C(O)c1ccccc1 (stereo not given),1,-21,71*,-15,-10
COc1ccc(NC(=O)CCCN2C(=O)CN(C)C2=O)cc1Cl,-2,-10,0,.,-14
COc1ccc(NC(=O)Cc2ccc(-c3ccccc3)cc2)cn1,3,69*,19,22,10
O=C(Nc1ccc(-c2nc3ccccc3o2)c(O)c1)c1cc(-n2cnnc2)ccc1Cl,3,32*,17,-5,11
CN(C1CCCCC1)C(CNS(=O)(=O)c1ccccc1)c1ccccc1 (stereo not given),-2,-32,20,0,-24
O=C(NC1CCCC1)C1c2ccccc2OCC(=O)N1Cc1ccco1 (stereo not given),0,.,.,.,.
O=C(CSc1ccc(-c2ccncc2)nn1)c1ccccc1,3,-17,6,-5,-6
COc1ccc(C)cc1NC(=O)C1CCCN(S(=O)(=O)c2cccs2)C1 (stereo not given),0,-21,37*,-8,-13
Cc1cc(C#Cc2c(-c3ccccc3)n(C)c3ccccc23)ccc1F,2,-5,26,-3,-9
O=C(CSCC(=O)N1CCCCC1)Nc1nc(-c2ccc(Cl)s2)cs1,45,30*,20,4,-13
COc1cc([N+](=O)[O-])ccc1NC(=O)Cn1ccsc1=N,0,-5,29,-12,-10
